Assay outcomes deposited in PubChem by The Scripps Research Institute Molecular Screening Center.
OX1R antag-1 = human HCRTR1 antagonism. 330,000 tested, 0.43% active. inhibition, % at 5 µM. CHO/OX1R cells, Fluo-8 calcium fluorescence, orexin A;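 active means inhibition above its plate's threshold, mean inhibition of all tested compounds on the plate plus 3 SD, cut at about 37% in these data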
GPR7 antag = human neuropeptides B/W receptor 1 antagonism; GPR7-expressing cells, fluorescence antagonist assay; inhibition, % at 4.4 µM; 290,000 tested, 1.1% active; AID 1861; in the data active means inhibition above about 16%, passing the limit was not always enough;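 further: cells stimulated with the agonist NPW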
Target sequence (P48145 whole entry, looked up): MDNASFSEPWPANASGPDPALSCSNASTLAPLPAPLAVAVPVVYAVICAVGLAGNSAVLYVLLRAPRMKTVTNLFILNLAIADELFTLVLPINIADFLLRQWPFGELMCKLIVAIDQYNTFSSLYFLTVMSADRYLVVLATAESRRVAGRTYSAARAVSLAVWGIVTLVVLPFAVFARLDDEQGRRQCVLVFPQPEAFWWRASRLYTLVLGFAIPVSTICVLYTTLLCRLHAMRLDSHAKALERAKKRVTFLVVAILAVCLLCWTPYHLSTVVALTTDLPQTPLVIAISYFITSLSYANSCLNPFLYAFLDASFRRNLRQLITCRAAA
OX1R antag-2 = OX1R (human) antagonism; O43613; OX1R-expressing cells, FRET antagonist read-out; inhibition, % at 6.6 µM; 330,000 tested, 1.8% active; AID 485270; in the data active means inhibition mostly above about 38%, no sharp cut-off; inactive means mostly below about 40%
TAAR1 agonist = agonists of human TAAR1 | Q96RJ0 | AID 624467 | activation, % at 3 µM | CHO RD-HGA16 TAAR1, Fluo-8 calcium fluorescence; vehicle wells 0%, saturating PEA agonist 100% | 360,000 tested, 0.99% active;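 active means activation above the mean activation of all test compounds in the run plus 3 SD, cut at about 38% in these data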
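Assay system – CHO-derived RD-HGA16 cells with stable Gα16 and human TAAR1 · Compound dosing – one-point dosing at 3 µM (nominal) · Incubation – 17-24 h seeding, 75 min 37 °C dye, 30 min RT · Measured by – kinetic Fluo-8 calcium fluorescence · Control set – DMSO vehicle as 0%, PEA at EC100 as 100% · Repeats – single well for each compound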
CHO parental Ca = counter-screen: ATP calcium response change in parental CHO cells | parental CHO-K1, ATP-induced calcium, Fluo-8 fluorescence | inhibition, % at 5.6 µM | 330,000 tested, 0.63% active;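 active means inhibition above that plate's mean sample inhibition plus 3 SD, cut at about 26% in these data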
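Assay system: untransfected parental CHO cell line. Also added: ATP agonist challenge. Dosing: one dose, 5.6 µM nominal. Measured by: Fluo-8 fluorescence. Read-out: % inhibition. Benchmarks: ATP wells versus no-ATP DMSO wells. Repeats: no replicates.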
TAAR1 antag = human TAAR1 antagonism; Q96RJ0; CHO RD-HGA16 TAAR1, Fluo-8 calcium fluorescence, antagonist; inhibition, % at 3 µM; 360,000 tested, 1.5% active; AID 624466;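 active means inhibition above a per-plate cutoff, the mean inhibition of test compounds on that plate plus 3 SD, cut at about 49% in these data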
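Test system: hTAAR1-expressing CHO RD-HGA16 cells, Gα16-coupled; Probe or stimulus: EC80 β-phenethylamine stimulus; Compound dosing: single nominal final test compound concentration of 3 µM; Timing: 140 s kinetic read after compound, 140 s after agonist; Signal: Fluo-8 calcium-sensitive fluorescence; Measure: % inhibition of agonist calcium response; Controls: DMSO and EC80 PEA controls.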
Each line names hits and unclear results; the compound was inactive in the other large screens. Hits are enriched below; roughly 4.5% of the tested compounds scored in any of these assays.

Cc1ccc(CCNC(=O)Cn2ccc3cc(S(=O)(=O)N4CCCC4)ccc32)cc1	OX1R antag-2 56
O=C(Cc1ccc(NC(=O)C2CCN(C(=O)C3CCCC3)CC2)cc1)Nc1cccc(C(=O)N2CCCC2)c1	none (no result: OX1R antag-1, GPR7 antag, OX1R antag-2, CHO parental Ca)
Cc1cc(NC(=O)Cc2c(C)[nH]c3ccccc23)ccc1Oc1cccnc1	none (no result: OX1R antag-1, GPR7 antag, OX1R antag-2, CHO parental Ca)
Cc1cccn2c(=O)c3cc(C(=O)NC4CCCC4)sc3nc12	OX1R antag-2 55
Cc1cc(/C=N/NC(N)=S)c(C)n1-c1ccc(Cl)c(Cl)c1	TAAR1 antag 50
CCOC(=O)C1=C(C(=O)OCC)C2N(Cc3ccc(Br)cc3)c3ccccc3[C@@]23C[C@@H](C(=O)OC)N(S(=O)(=O)c2ccc(Br)cc2)C3=N1 (some centres undefined)	none (no result: OX1R antag-1, GPR7 antag, OX1R antag-2, CHO parental Ca)
COc1ccccc1NC(=O)c1nn(-c2ccccc2)ccc1=O	OX1R antag-2 71
Cc1cccc(NC(=O)C2CCCN2S(=O)(=O)c2ccc(Cl)cc2)n1 (centres undefined)	OX1R antag-2 76
O=C1N=c2ccccc2=C1c1sc(=S)n(CC2CCCO2)c1O (centres undefined)	none
c1cncc(-c2nc(NCc3ccc4c(c3)OCO4)c3ccccc3n2)c1	none
C=CCn1c2ccccc2c2nnc(SCN3C(=O)c4ccccc4C3=O)nc21	TAAR1 antag 51
CCCCNC(=O)C1C(c2ccc(C(F)(F)F)cc2)=Nc2ccccc2N1C(=O)c1cccc2ccccc12 (centres undefined)	none (no result: OX1R antag-1, GPR7 antag, OX1R antag-2, CHO parental Ca)
COc1ccc(-c2n(Cc3ccccc3)c3ccccc3[n+]2Cc2ccccc2)cc1	GPR7 antag 56
COc1ccc(C(=O)CSc2nnc(CN3CCCCC3)n2-c2ccc(F)cc2)cc1	TAAR1 agonist 47
CC1(S(=O)(=O)O)CC(=O)c2ccccc2C1=O (centres undefined)	OX1R antag-2 60
COc1cccc(CN2CCC2(C)C(=O)Nc2cccc(Oc3ccccc3)c2)c1F (centres undefined)	none (no result: OX1R antag-1, GPR7 antag, OX1R antag-2, CHO parental Ca)
COc1ccccc1Nc1cc(C(=O)NCc2cccnc2)c2ccccc2n1	none
CC(C)CC(c1nnnn1CCc1ccccc1)N1CCN(C(=O)c2ccco2)CC1 (centres undefined)	none
O=C(O)c1ccccc1Nc1cc(Cl)c2nonc2c1[N+](=O)[O-]	OX1R antag-2 60.9
CN(c1ccccc1)c1ccc(/C=C/[N+](=O)[O-])cc1	OX1R antag-1 78, CHO parental Ca 63
CCc1ccc(NC(=O)Nc2ccc3c(c2)N(C)C(=O)CS3)cc1	TAAR1 antag 49
CCN1C(=O)[C@H]2[C@@H](c3ccc(OC)cc3)N[C@]3(CCCN(Cc4ccc(C)cc4)C3=O)[C@H]2C1=O	none (no result: OX1R antag-1, GPR7 antag, OX1R antag-2, CHO parental Ca)
Cc1cccn2c(=O)c3cc(C(=O)NCCN4CCOCC4)c(=N)n(Cc4ccc(F)cc4)c3nc12	OX1R antag-2 40
COc1ccc(C(=O)N2CCc3ccc(NC(=O)c4ccccn4)cc3C2)cc1F	none (no result: OX1R antag-1, OX1R antag-2, CHO parental Ca)
C[C@@H]1CN([C@@H](C)CO)C(=O)CCCn2cc(nn2)CO[C@H]1CN(C)C(=O)Nc1ccccc1F	none (no result: OX1R antag-1, GPR7 antag, OX1R antag-2, CHO parental Ca)
CC(=O)c1ccc(NC(=O)c2cccc(NC(=O)c3ccccc3)c2)cc1	TAAR1 antag 50.2
Cc1cc(C)cc(N(C(=O)Cc2cccs2)C(C(=O)NC2CCCCC2)c2ccccn2)c1 (centres undefined)	OX1R antag-2 65
CCn1cnc2cc(NC(=O)c3ccco3)ccc21	none
COc1cc(-c2nnc(COC(=O)c3cccn3C)o2)cc(OC)c1OC	none
O=C(Nc1cc(F)ccc1F)C1CCCN1S(=O)(=O)c1cccc2nsnc12 (centres undefined)	OX1R antag-2 70
CCCCC(CC)CNC(=O)C1CC=CCC1C(=O)O (centres undefined)	TAAR1 agonist 37
C[C@@H]1CN(C(=O)OC(C)(C)C)CCN1c1ccc(N2CC[C@@H](O)C2)c(C#N)c1	none (no result: OX1R antag-1, GPR7 antag, OX1R antag-2, CHO parental Ca)
COc1cc(Cl)c(C)cc1NC(=O)CSc1sc2c(O)cc(=O)[nH]c2c1C#N	none
